Experimental data as given in ChEMBL document CHEMBL4406859, “Antitumor and antiviral activities of 4-substituted 1,2,3-triazolyl-2,3-dibenzyl-L-ascorbic acid derivatives” (Eur J Med Chem, 2019).
Activity calls are given as the source filed them. No cut-off for these calls is given here.

Columns and labels:
[1] = Cytotoxicity against human HELF cells assessed as minimum cytotoxic concentration by observing alteration in cell morphology incubated for 3 days by microscopic analysis; assay type: cell-based; conditions: HELF cells
How it was run: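 Read-out is the minimum cytotoxic concentration (MCC): the lowest compound concentration giving a microscopically detectable change in cell morphology. Measured on confluent human embryonic lung (HEL) fibroblast cultures exposed to a range of compound concentrations.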

[2] = system: Human adenovirus 2; test: Antiviral activity against Human adenovirus 2 infected in human HELF cells assessed as reduction in virus-induced cytopathogenicity incubated for 7 days by microscopic analysis; assay type: functional, organism-based; conditions: for EC50: Human mastadenovirus C, 168 h
[3] = system: A549; test: Antiproliferative activity against human A549 cells assessed as reduction in cell viability incubated for 72 hrs by MTT assay; assay type: functional, cell-based; conditions: A549, 72 h
How it was run: (§1)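 Cells (ATCC) grown in DMEM with 10 FBS, penicillin/streptomycin, 2 mM glutamine, 37 °C, 5 CO2. 5000 cells/well seeded; after 24 h, freshly prepared dilutions at five concentrations (0.01–100 μM) added for 72 h. MTT read-out; absorbance converted to percentage growth by NIH formulas. Two experiments in quadruplicate; IC50 by linear regression.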

[4] = system: CFPAC-1; test: Antiproliferative activity against human CFPAC-1 cells assessed as reduction in cell viability incubated for 72 hrs by MTT assay; assay type: functional, cell-based; conditions: Homo sapiens, CFPAC-1, 72 h; read-out: IC50; how it was run: as §1
[5] = system: HCT-116; test: Antiproliferative activity against human HCT116cells assessed as reduction in cell viability incubated for 72 hrs by MTT assay; assay type: functional, cell-based; conditions: HCT-116, 72 h; how it was run: as §1
[6] = system: HeLa; test: Antiproliferative activity against human HeLa cells assessed as reduction in cell viability incubated for 72 hrs by MTT assay; assay type: functional, cell-based; how it was run: as §1
[7] = system: HepG2; test: Antiproliferative activity against human HepG2 cells assessed as reduction in cell viability incubated for 72 hrs by MTT assay; assay type: functional, cell-based; conditions: HepG2, 72 h; how it was run: as §1
[8] = system: MCF7; test: Antiproliferative activity against human MCF7 cells assessed as reduction in cell viability incubated for 72 hrs by MTT assay; assay type: functional, cell-based; conditions: MCF7, 72 h; how it was run: as §1
[9] = system: SW-620; test: Antiproliferative activity against human SW620 cells assessed as reduction in cell viability incubated for 72 hrs by MTT assay; assay type: functional, cell-based; conditions: SW-620, 72 h; how it was run: as §1
[10] = system: HFF; test: Cytotoxicity against human HFF cells assessed as reduction in cell viability incubated for 72 hrs by MTT assay; assay type: cell-based; how it was run: as §1
[11] = system: Cytomegalovirus; test: Antiviral activity against Cytomegalovirus AD169 infected in human HELF cells assessed as reduction in virus-induced cytopathogenicity incubated for 7 days by Giemsa staining based microscopic analysis; assay type: functional, organism-based; conditions: Human betaherpesvirus 5, AD169, HELF, 168 h
How it was run: (§2)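 Confluent HEL fibroblasts infected with CMV (Davis or AD-169) at 100 PFU/well for 2 h. Residual virus removed, then medium with graded compound concentrations added (duplicate). Incubated 7 days at 37 °C. Cytopathogenicity scored microscopically after ethanol fixation and Giemsa staining. EC50 read from plots of % cytopathogenicity versus concentration.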

[12] = system: Cytomegalovirus; test: Antiviral activity against Cytomegalovirus Davis infected in human HELF cells assessed as reduction in virus-induced cytopathogenicity incubated for 7 days by Giemsa staining based microscopic analysis; assay type: functional, organism-based; conditions: Human betaherpesvirus 5, Davis, 168 h; how it was run: as §2
[13] = system: Human alphaherpesvirus 3; test: Antiviral activity against thymidine kinase deficient Varicella zoster virus infected in human HELF cells assessed as reduction in virus-induced cytopathogenicity incubated for 7 days by Giemsa staining based microscopic analysis; assay type: functional, organism-based; conditions: Human alphaherpesvirus 3, HELF, 168 h
[14] = system: Human alphaherpesvirus 3; test: Antiviral activity against thymidine kinase positive Varicella zoster virus infected in human HELF cells assessed as reduction in virus-induced cytopathogenicity incubated for 7 days by Giemsa staining based microscopic analysis; assay type: functional, organism-based; conditions: Human alphaherpesvirus 3, HELF, 168 h
[15] = system: Influenza A virus; test: Antiviral activity against Influenza A virus (A/Ned/378/05(H1N1)) infected in dog MDCK cells assessed as reduction in virus-induced cytopathogenicity incubated for 7 days by microscopic analysis; assay type: functional, organism-based
[16] = system: Influenza A virus H3N2; test: Antiviral activity against Influenza A virus (A/HK/7/87(H3N2)) infected in dog MDCK cells assessed as reduction in virus-induced cytopathogenicity incubated for 7 days by microscopic analysis; assay type: functional, organism-based; conditions: A/Hong Kong/7/1987(H3N2)
[17] = system: Influenza B virus; test: Antiviral activity against Influenza B virus (B/Ned/537/05) infected in dog MDCK cells assessed as reduction in virus-induced cytopathogenicity incubated for 7 days by microscopic analysis; assay type: functional, organism-based
[18] = system: Influenza A virus; test: Antiviral activity against Influenza A virus (A/Ned/378/05(H1N1)) infected in dog MDCK cells assessed as reduction in virus-induced cytopathogenicity incubated for 7 days by MTS assay; assay type: functional, organism-based
[19] = system: Influenza A virus H3N2; test: Antiviral activity against Influenza A virus (A/HK/7/87(H3N2)) infected in dog MDCK cells assessed as reduction in virus-induced cytopathogenicity incubated for 7 days by MTS assay; assay type: functional, organism-based; conditions: A/Hong Kong/7/1987(H3N2)
[20] = system: Influenza B virus; test: Antiviral activity against Influenza B virus (B/Ned/537/05) infected in dog MDCK cells assessed as reduction in virus-induced cytopathogenicity incubated for 7 days by MTS assay; assay type: functional, organism-based
[21] = system: Human alphaherpesvirus 1; test: Antiviral activity against Herpes simplex virus 1 KOS infected in human HELF cells assessed as reduction in virus-induced cytopathogenicity incubated for 7 days by microscopic analysis; assay type: functional, organism-based; conditions: for Activity: strain KOS
[22] = system: Human alphaherpesvirus 2; test: Antiviral activity against Herpes simplex virus 2 G infected in human HELF cells assessed as reduction in virus-induced cytopathogenicity incubated for 7 days by microscopic analysis; assay type: functional, organism-based
[23] = system: Human alphaherpesvirus 1; test: Antiviral activity against Herpes simplex virus 1 TK-KOS-ACV infected in human HELF cells assessed as reduction in virus-induced cytopathogenicity incubated for 7 days by microscopic analysis; assay type: functional, organism-based
[24] = system: Human coronavirus 229E; test: Antiviral activity against Human coronavirus 229E infected in human HELF cells assessed as reduction in virus-induced cytopathogenicity incubated for 7 days by microscopic analysis; assay type: functional, organism-based
[25] = system: Coxsackievirus B4; test: Antiviral activity against Human coxsackievirus B4 infected in vero cells assessed as reduction in virus-induced cytopathogenicity incubated for 7 days by microscopic analysis; assay type: functional, organism-based
[26] = system: Reovirus sp.; test: Antiviral activity against Reovirus infected in vero cells assessed as reduction in virus-induced cytopathogenicity incubated for 7 days by microscopic analysis; assay type: functional, organism-based
[27] = system: Sindbis virus; test: Antiviral activity against Sindbis virus infected in vero cells assessed as reduction in virus-induced cytopathogenicity incubated for 7 days by microscopic analysis; assay type: functional, organism-based

Cc1cn([C@H]2C[C@H](F)[C@@H](CO)O2)c(=O)[nH]c1=O [ALOVUDINE]
MCC at 72 h [1]: > 250 µM | EC50 [2]: 22 µM

O=C1O[C@H]([C@@H](O)Cn2cc(C3CC3)nn2)C(OCc2ccccc2)=C1OCc1ccccc1
IC50 [3]: 43.9 µM | IC50 [4]: 47.7 µM | IC50 [5]: 30.4 µM | IC50 [6]: 26.5 µM | IC50 [7]: 38.1 µM | IC50 [8]: 25.9 µM | IC50 [9]: 54.2 µM | IC50 [10]: 24.3 µM | EC50 [11]: 44.7 µM | EC50 [12]: > 20 µM | EC50 [13]: > 100 µM | EC50 [14]: > 100 µM | MCC at 72 h [1]: 100 µM | Activity [15]: inactive | Activity [16]: inactive | Activity [17]: inactive | Activity [18]: inactive | Activity [19]: inactive | Activity [20]: inactive | Activity [21]: inactive | Activity [22]: inactive | Activity [23]: inactive | Activity [2]: inactive | Activity [24]: inactive | Activity [25]: inactive | Activity [26]: inactive | Activity [27]: inactive

CCCCc1cn(C/C=C2\OC(=O)C(OCc3ccccc3)=C2OCc2ccccc2)nn1
IC50 [3]: > 100 µM | IC50 [4]: 72.5 µM | IC50 [5]: 61.2 µM | IC50 [6]: 67.7 µM | IC50 [7]: 77.1 µM | IC50 [8]: 57.2 µM | IC50 [10]: 49.5 µM | MCC at 72 h [1]: 100 µM | EC50 ([21]; Human alphaherpesvirus 1, strain KOS, 168 h): > 100 µM | EC50 ([22]; Human alphaherpesvirus 2, G, 168 h): 9.45 µM | EC50 ([23]; Human alphaherpesvirus 1, TK-KOS-ACV, 168 h): > 100 µM | EC50 [2]: 20 µM | EC50 ([24]; 168 h): 8.45 µM

Cc1ccc(S(=O)(=O)NCc2cn(C[C@H](O)[C@H]3OC(=O)C(OCc4ccccc4)=C3OCc3ccccc3)nn2)cc1
IC50 [3]: 16.8 µM | IC50 [4]: 68 µM | IC50 [5]: 13.1 µM | IC50 [6]: 14.4 µM | IC50 [7]: 24.9 µM | IC50 [8]: 6.4 µM | IC50 [9]: 45.8 µM | IC50 [10]: 0.05 µM

CC(C)(C)c1cn(C[C@H](O)[C@H]2OC(=O)C(OCc3ccccc3)=C2OCc2ccccc2)nn1
IC50 [3]: 34 µM | IC50 [4]: 54.9 µM | IC50 [5]: 28.3 µM | IC50 [6]: 18.3 µM | IC50 [7]: 29.2 µM | IC50 [8]: 0.73 µM | IC50 [9]: 35.8 µM | IC50 [10]: 13.3 µM | EC50 [11]: 44.7 µM | EC50 [12]: > 20 µM | EC50 [13]: > 20 µM | EC50 [14]: 48.9 µM | MCC at 72 h [1]: 100 µM | Activity [15]: inactive | Activity [16]: inactive | Activity [17]: inactive | Activity [18]: inactive | Activity [19]: inactive | Activity [20]: inactive | Activity [21]: inactive | Activity [22]: inactive | Activity [23]: inactive | Activity [2]: inactive | Activity [24]: inactive | Activity [25]: inactive | Activity [26]: inactive | Activity [27]: inactive

CCCCc1cn(C[C@H](O)[C@H]2OC(=O)C(OCc3ccccc3)=C2OCc2ccccc2)nn1
IC50 [3]: 28.6 µM | IC50 [4]: 73.2 µM | IC50 [5]: 10.4 µM | IC50 [6]: 18.1 µM | IC50 [7]: 32.8 µM | IC50 [8]: 7.91 µM | IC50 [9]: 47.5 µM | IC50 [10]: 26.3 µM | EC50 [11]: > 20 µM | EC50 [12]: > 4 µM | EC50 [13]: > 20 µM | EC50 [14]: 7.31 µM | MCC at 72 h [1]: 20 µM | Activity [15]: inactive | Activity [16]: inactive | Activity [17]: inactive | Activity [18]: inactive | Activity [19]: inactive | Activity [20]: inactive | Activity [21]: inactive | Activity [22]: inactive | Activity [23]: inactive | Activity [2]: inactive | Activity [24]: inactive | Activity [25]: inactive | Activity [26]: inactive | Activity [27]: inactive

COc1ccc(-c2cn(C[C@H](O)[C@H]3OC(=O)C(OCc4ccccc4)=C3OCc3ccccc3)nn2)cc1
IC50 [3]: 28.3 µM | IC50 [4]: 26 µM | IC50 [5]: > 100 µM | IC50 [6]: 16.4 µM | IC50 [7]: 46.4 µM | IC50 [8]: 99.7 µM | IC50 [9]: 58.2 µM | IC50 [10]: < 0.01 µM
